A short description of experiment [1]: Binding affinity to HCV envelope glycoprotein E2 by surface plasmon resonance assay. Also noted: species or system Hepacivirus hominis. The method, boiled down:
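Surface plasmon resonance on a Biacore 1000 measured binding of E2 protein to the peptides. K_on and K_off were calculated from the association and dissociation phases of the best-fitted binding curves.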

Experiment [2] has as its system Hepacivirus hominis. The experiment can be described thus: Inhibition of HCV envelope glycoprotein E2 to human Huh 7.5.1 cells after 1 hr by flow cytometry relative to control. The method, boiled down: (§1)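 E2 protein (0.25 μg) was preincubated with peptide (250 nM, or a concentration series), 120 nM CD81, 50 IU heparin, or combinations in 100 μl PBS for 1 h at 37°C. The mix was added to 1 × 10⁶ Huh-7.5.1 cells for 30 min at 37°C. Cell-bound E2 was stained with anti-E2 polyclonal and PE anti-rabbit IgG and measured by flow cytometry. Percent inhibition was calculated (means ± SEM, 3–4 experiments).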
For orientation: Flow cytometry measures light scatter and fluorescence of single cells or particles in a stream.

In experiment [3] the test system is Hepacivirus hominis. Kind of experiment: Inhibition of HCV envelope glycoprotein E2 to human Huh 7.5.1 cells after 1 hr by flow cytometry. The method, boiled down: as §1
Experiment [4] relates to Hepatitis C virus. Kind of experiment: Antiviral activity against HCV 2a JFH-1 in human Huh 7.5.1 cells assessed as inhibition of viral infection at 100 to 500 nM after 4 hrs by immunofluorescence staining. Format: functional, organism-based. The settings on record: Hepacivirus hominis, in the assay text read “after overnight incubation” for “after 4 hrs”. The method, boiled down: (§2)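 Cells were washed and E2 was read out in two ways. Western blot used anti-E2 with β-actin as the internal control. Immunofluorescence used 4% paraformaldehyde fixation, rabbit anti-E2 with FITC anti-rabbit IgG for 4 h, and PI nuclear stain. Mean fluorescence was measured by confocal microscopy (means ± SEM, three experiments).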

Experiment [5] has as its system Hepatitis C virus subtype 1a. Kind of experiment: Binding affinity to HCV 1a envelope glycoprotein E2. In a few lines: (§3)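 HepG2 cells stably expressing E1E2 of genotypes 1–6 were established by G418 selection, with parental HepG2 as control. E2 of each genotype was detected with the selected peptide (means ± SEM, three independent experiments).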
Experiment [6] has as its system Hepatitis C virus subtype 2a. The experiment can be described thus: Binding affinity to HCV 2a envelope glycoprotein E2. The method, boiled down: as §3
Experiment [7] relates to CT26. Kind of experiment: Inhibition of HCV envelope glycoprotein E2 to […] cells expressing CD81 after 1 hr by flow cytometry. The class given is cell-based. The settings on record: Hepacivirus hominis.
Experiment [8] has as its system Hepacivirus hominis. Kind of experiment: Binding affinity to HCV GST-tagged envelope glycoprotein E2 after 1 hr by ELISA. The method, boiled down: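 Indirect ELISA on wells coated with 0.3 nM E2-GST or GST (4°C, 7 h) and blocked with 2% BSA (37°C, 2 h). Biotin-labelled peptide at various concentrations was added for 30 min at 37°C, then HRP-streptavidin (1:1,000) for 1 h at 37°C. Signal was developed with o-phenylenediamine and read at 450 nm.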
For orientation: An ELISA detects its analyte on a solid surface through an enzyme-linked reagent.

For a further experiment, the system named is Hepatitis C virus JFH-1. Kind of experiment: Binding affinity to HCV 2a JFH-1 viral particle after 1 hr by indirect ELISA. The method, boiled down:
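Wells were coated with 3 × 10⁵ JFH-1 HCVcc particles per well in carbonate buffer pH 9.6 (7 h, 4°C) and blocked with 1% BSA at 4°C overnight. Control culture medium served as comparison. Biotin-labelled peptide at different concentrations was incubated 30 min at 37°C, followed by HRP-streptavidin (1:1,000) for 1 h at 37°C. Signal was developed with o-phenylenediamine and read at A450 (triplicates; six experiments).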

The test system of experiment [9] is Hepatitis C virus. The experiment can be described thus: Binding affinity to HCV in virus infected patient serum after 1 hr by sandwich ELISA. The settings on record: Hepacivirus hominis. In a few lines:
(§4)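 Sandwich ELISA with wells coated with 0.3 nM peptide and blocked with 2% BSA at 4°C overnight. Serum (100 μl) from HCV antibody/RNA-positive patients (n = 50) or negative healthy donors (n = 55) was incubated 30 min at 37°C. Captured particles were detected with rabbit anti-E2 polyclonal (1:150, 1 h, 37°C), then HRP-labelled reagent, read at A450, and analysed by a nonparametric method.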

Experiment [10] has as its system Hepatitis C virus. Kind of experiment: Binding affinity to HCV in […] healthy human serum after 1 hr by sandwich ELISA. Format: cell-free. The settings on record: Hepacivirus hominis. In a few lines:
as §4

Experiment [11] relates to CT26. Kind of experiment: Inhibition of HCV envelope glycoprotein E2 to […] cells expressing SR-B1 after 1 hr by flow cytometry. The class given is cell-based. The settings on record: Hepacivirus hominis.
The subject of experiment [12] is CT26. The experiment can be described thus: Inhibition of HCV envelope glycoprotein E2 to […] cells expressing CLDN1 after 1 hr by flow cytometry. Format: cell-based. The settings on record: Hepacivirus hominis.
In experiment [13] the test system is CT26. Kind of experiment: Inhibition of HCV envelope glycoprotein E2 to […] cells expressing OCLN after 1 hr by flow cytometry. The class given is cell-based. The settings on record: Hepacivirus hominis.
Experiment [14] deals with Hepatitis C virus. The experiment can be described thus: Antiviral activity against HCV 2a JFH-1 in human Huh 7.5.1 cells assessed as inhibition of viral infection at 100 to 500 nM after 4 hrs by Western blotting. The class given is functional, organism-based. The settings on record: Hepacivirus hominis. The method, boiled down: as §2
Background: In western blotting, separated proteins are transferred to a membrane and probed.

Experiment [15] has as its system Hepatitis C virus. The experiment can be described thus: Antiviral activity against HCV 2a JFH-1 in human Huh 7.5.1 cells cytoplasm assessed as inhibition of viral infection at 100 to 500 nM after 4 hrs by immunofluorescence staining. The class given is functional, organism-based. The settings on record: Hepacivirus hominis. The method, boiled down: as §2
Experiment [16] concerns Hepatitis C virus. The experiment can be described thus: Antiviral activity against HCV 2a JFH-1 in human Huh 7.5.1 cells cytoplasm assessed as inhibition of viral infection at 100 to 500 nM after 4 hrs by RT-PCR analysis. The class given is functional, organism-based. The settings on record: Hepacivirus hominis, in the assay text read “after overnight incubation” for “after 4 hrs”. The method, boiled down:
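Huh-7.5.1 cells (4.5 × 10⁵/well) were co-cultured overnight at 37°C with 200 μl (7 × 10⁷ copies) of JFH-1 HCVcc and peptide at different final concentrations. After washing in DEPC-PBS, total RNA was extracted with Trizol and reverse transcribed. Intracellular HCV RNA was quantified by real-time PCR using 5′ NCR primers and normalized to GAPDH mRNA (means ± SEM, three experiments).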

The test system of experiment [17] is Hepatitis C virus. The experiment can be described thus: Binding affinity to HCV 1b envelope glycoprotein E2. The settings on record: Hepatitis C virus subtype 1b. In a few lines: as §3
The subject of experiment [18] is Hepatitis C virus subtype 3a. Kind of experiment: Binding affinity to HCV 3a envelope glycoprotein E2. The method, boiled down:
as §3

In experiment [19] the test system is Hepatitis C virus subtype 5a. Kind of experiment: Binding affinity to HCV 5a envelope glycoprotein E2. The method, boiled down: as §3
Experiment [20] deals with Hepatitis C virus subtype 6a. The experiment can be described thus: Binding affinity to HCV 6a envelope glycoprotein E2. The method, boiled down: as §3
In experiment [21] the test system is Hepatitis C virus subtype 4a. Kind of experiment: Binding affinity to HCV 4a envelope glycoprotein E2. The method, boiled down:
as §3

Experiment [22] has as its system Hepacivirus hominis. Kind of experiment: Ratio of binding affinity for HCV 1a envelope glycoprotein E2 to binding affinity for HCV 3a envelope glycoprotein E2. The method, boiled down:
as §3

Experiment [23] has as its system Hepacivirus hominis. The experiment can be described thus: Ratio of binding affinity for HCV 1a envelope glycoprotein E2 to binding affinity for HCV 4a envelope glycoprotein E2. In a few lines: as §3
Experiment [24] has as its system Hepacivirus hominis. The experiment can be described thus: Ratio of binding affinity for HCV 1a envelope glycoprotein E2 to binding affinity for HCV 5a envelope glycoprotein E2. In a few lines: as §3
Experiment [25] deals with Hepacivirus hominis. Kind of experiment: Ratio of binding affinity for HCV 1a envelope glycoprotein E2 to binding affinity for HCV 6a envelope glycoprotein E2. The method, boiled down:
as §3

Experiment [26] deals with Hepacivirus hominis. The experiment can be described thus: Ratio of binding affinity for HCV 1b envelope glycoprotein E2 to binding affinity for HCV 3a envelope glycoprotein E2. The method, boiled down:
as §3

The subject of experiment [27] is Hepacivirus hominis. Kind of experiment: Ratio of binding affinity for HCV 1b envelope glycoprotein E2 to binding affinity for HCV 4a envelope glycoprotein E2. The method, boiled down: as §3
Experiment [28] deals with Hepacivirus hominis. Kind of experiment: Ratio of binding affinity for HCV 1b envelope glycoprotein E2 to binding affinity for HCV 5a envelope glycoprotein E2. In a few lines:
as §3

Experiment [29] deals with Hepacivirus hominis. The experiment can be described thus: Ratio of binding affinity for HCV 1b envelope glycoprotein E2 to binding affinity for HCV 6a envelope glycoprotein E2. In a few lines:
as §3

The test system of experiment [30] is Hepacivirus hominis. Kind of experiment: Ratio of binding affinity for HCV 2a envelope glycoprotein E2 to binding affinity for HCV 3a envelope glycoprotein E2. In a few lines: as §3
Experiment [31] concerns Hepacivirus hominis. Kind of experiment: Ratio of binding affinity for HCV 2a envelope glycoprotein E2 to binding affinity for HCV 4a envelope glycoprotein E2. In a few lines: as §3
The test system of experiment [32] is Hepacivirus hominis. Kind of experiment: Ratio of binding affinity for HCV 2a envelope glycoprotein E2 to binding affinity for HCV 5a envelope glycoprotein E2. The method, boiled down: as §3
Experiment [33] concerns Hepacivirus hominis. The experiment can be described thus: Ratio of binding affinity for HCV 2a envelope glycoprotein E2 to binding affinity for HCV 6a envelope glycoprotein E2. In a few lines: as §3

Molecules are shown by their SMILES. Active and inactive are the calls of the source. The rule behind the calls is not given here. Where a SMILES comes first, the peptide text is derived from it.

For `N=C(N)NCCC[C@H](NC(=O)CNC(=O)[C@H](Cc1ccccc1)NC(=O)CN)C(=O)N[C@@H](Cc1ccc(O)cc1)C(=O)N[C@@H](CCCNC(=N)N)C(=O)N[C@@H](CCCNC(=N)N)C(=O)N[C@@H](Cc1cnc[nH]1)C(=O)NCC(=O)N[C@@H](CO)C(=O)N1CCC[C@H]1C(=O)N[C@@H](Cc1c[nH]c2ccccc12)C(=O)O` (H-GFGRYRRHGSPW-OH), the Kd (usually the equilibrium constant for the complex coming apart) in [1] (read-out: Kd) was determined as 50 nM. For the same molecule, the cell-bound E2 remaining in the experiment on Hepacivirus hominis [2] worked out at 32%.
For the molecule `CC[C@H](C)[C@H](NC(=O)[C@@H](NC(=O)[C@H](CC(C)C)NC(=O)[C@@H](NC(=O)[C@H](CO)NC(=O)[C@@H](N)CC(C)C)C(C)C)C(C)C)C(=O)N[C@@H](CO)C(=O)N[C@@H](CCSC)C(=O)N[C@@H](Cc1ccccc1)C(=O)N[C@@H](CC(N)=O)C(=O)N[C@@H](C)C(=O)N[C@H](C(=O)O)C(C)C` (H-LSVLVISMFNAV-OH), in experiment [1], the Kd entry is recorded as “Not Active”. Besides, the cell-bound E2 remaining in the experiment on Hepacivirus hominis [2] is 30%.
For the molecule `CC[C@H](C)[C@H](NC(=O)[C@H](C)NC(=O)[C@@H](N)CCSC)C(=O)NCC(=O)N1CCC[C@H]1C(=O)N[C@@H](Cc1ccc(O)cc1)C(=O)N1CCC[C@H]1C(=O)N[C@@H](C)C(=O)N[C@@H](CS)C(=O)NCC(=O)N[C@@H](CO)C(=O)NCC(=O)O` (H-MAIGPYPACGSG-OH), the dissociation constant (Kd) in experiment [1] (read-out: Kd) came to 43 nM. This molecule also registered a cell-bound E2 remaining in the experiment with Hepacivirus hominis [2] of 7%. The inhibition result in the experiment with Hepacivirus hominis [3] was “Dose-dependent effect”.
As to `CSCC[C@H](NC(=O)[C@@H](NC(=O)[C@H](CC(C)C)NC(=O)[C@@H]1CCCN1C(=O)[C@H](Cc1c[nH]c2ccccc12)NC(=O)[C@H](CC(N)=O)NC(=O)[C@H](CCCNC(=N)N)NC(=O)[C@H](Cc1cnc[nH]1)NC(=O)[C@H](CCCNC(=N)N)NC(=O)[C@H](C)NC(=O)[C@@H](N)CCSC)C(C)C)C(=O)N[C@H](C(=O)O)C(C)C` (H-MARHRNWPLVMV-OH), the Activity result in the experiment on Hepatitis C virus [4], in the experiment on Hepacivirus hominis [8], in the experiment with Hepatitis C virus JFH-1 and with Hepatitis C virus [14] was “Dose-dependent effect” in each case. Further, the outcome (in experiment [5]; in experiment [6]; with Hepatitis C virus [9]; in the experiment with Hepatitis C virus [15]; with Hepatitis C virus [16]; in the experiment with Hepatitis C virus [17]) was Active. The outcome in [18], in experiment [19], in experiment [20] and in [21] was Active. Moreover, the inhibition entry in the experiment on CT26 [7] is “Active”. For the same molecule, the dissociation constant Kd in experiment [1] (read-out: Kd) was 19 nM. Also, the outcome in the experiment on Hepatitis C virus [10] was inactive. Besides, the inhibition entry in the experiment on CT26 [11], with CT26 [12] and in the experiment with CT26 [13] was “inactive” in each case. Besides, in the experiment on Hepacivirus hominis [3], the inhibition result is “Dose-dependent effect”. For the same molecule, the Ratio with Hepacivirus hominis [22], in the experiment on Hepacivirus hominis [23], with Hepacivirus hominis [24], with Hepacivirus hominis [25], in the experiment on Hepacivirus hominis [26] and in the experiment on Hepacivirus hominis [27] was 2 throughout. Moreover, the Ratio in the experiment on Hepacivirus hominis [28], with Hepacivirus hominis [29], with Hepacivirus hominis [30], in the experiment with Hepacivirus hominis [31], in the experiment with Hepacivirus hominis [32] and in the experiment on Hepacivirus hominis [33] was 2 in each case.
